# Experimental data collected from several papers.
# Protocols differ between the studies behind these lines.
# Target: Mitogen-activated protein kinase kinase kinase 19 (MAP3K19, Homo sapiens, UniProt Q56UN5)
# Sequence (Q56UN5 1-1328, as in one of the studies): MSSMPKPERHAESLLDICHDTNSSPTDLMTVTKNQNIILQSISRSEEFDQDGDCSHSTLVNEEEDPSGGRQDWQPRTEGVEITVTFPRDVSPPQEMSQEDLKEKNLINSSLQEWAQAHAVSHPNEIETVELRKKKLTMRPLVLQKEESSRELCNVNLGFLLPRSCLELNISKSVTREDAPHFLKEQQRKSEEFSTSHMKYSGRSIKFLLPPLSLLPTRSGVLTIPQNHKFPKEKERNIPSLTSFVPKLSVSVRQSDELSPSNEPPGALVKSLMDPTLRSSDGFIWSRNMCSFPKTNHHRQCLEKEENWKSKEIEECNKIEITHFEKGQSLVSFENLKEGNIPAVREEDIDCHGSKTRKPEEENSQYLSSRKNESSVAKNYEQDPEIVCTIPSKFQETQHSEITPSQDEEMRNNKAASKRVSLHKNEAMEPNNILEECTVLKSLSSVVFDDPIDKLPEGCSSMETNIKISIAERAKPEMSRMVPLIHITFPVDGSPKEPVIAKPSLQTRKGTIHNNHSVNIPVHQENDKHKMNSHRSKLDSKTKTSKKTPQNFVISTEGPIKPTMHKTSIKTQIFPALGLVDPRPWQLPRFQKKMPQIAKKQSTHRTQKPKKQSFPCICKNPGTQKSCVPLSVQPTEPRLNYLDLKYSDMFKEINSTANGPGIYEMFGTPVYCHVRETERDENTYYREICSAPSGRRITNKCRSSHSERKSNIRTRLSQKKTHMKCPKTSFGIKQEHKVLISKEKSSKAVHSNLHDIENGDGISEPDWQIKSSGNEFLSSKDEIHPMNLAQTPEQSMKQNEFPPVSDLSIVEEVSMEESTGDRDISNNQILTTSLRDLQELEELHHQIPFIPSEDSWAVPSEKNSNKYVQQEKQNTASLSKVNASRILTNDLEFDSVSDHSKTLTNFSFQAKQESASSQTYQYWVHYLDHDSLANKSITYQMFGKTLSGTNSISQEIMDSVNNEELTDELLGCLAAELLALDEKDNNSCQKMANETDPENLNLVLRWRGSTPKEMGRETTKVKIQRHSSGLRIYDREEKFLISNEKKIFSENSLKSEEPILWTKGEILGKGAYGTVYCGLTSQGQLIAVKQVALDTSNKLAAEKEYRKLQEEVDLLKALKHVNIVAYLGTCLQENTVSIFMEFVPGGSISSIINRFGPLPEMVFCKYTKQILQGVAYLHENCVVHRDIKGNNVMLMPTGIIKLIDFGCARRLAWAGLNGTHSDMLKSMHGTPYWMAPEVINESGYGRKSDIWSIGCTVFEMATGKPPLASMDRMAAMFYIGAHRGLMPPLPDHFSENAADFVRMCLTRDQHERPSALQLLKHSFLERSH
SMILES,assay,setting,remaining binding [%]
CNC(=O)[C@@H]1CC[C@@H](n2c(-c3ccc4cnccc4c3)nc3ccc(C(=O)NCc4cccc(C(N)=O)c4)cc32)C1,"binding, competition with immobilised ligand",1 µM,100
CNCc1ccccc1-c1csc([C@H](C)Nc2nc(C)nc3cc(OC)c(OC)cc23)c1,"cell-free assay, competition with immobilised ligand",1 µM,78
CN(C)c1nccc(-c2cnc3ncccn23)n1,binding,1 µM,79
O=C(c1ccc(Nc2nccc(-c3cc4ccccc4s3)n2)cc1)N1CCC(N2CCCC2)CC1,"binding, competition with immobilised ligand",1 µM,0
O=C(NCCCC1CCCCC1)c1ccc(CNC(=O)c2cnn(-c3ccccc3)c2C(F)(F)F)cc1,"cell-free assay, competition with immobilised ligand",0.1 µM,89
N[C@@H]1CCN(c2nccc(-c3cnn4ncccc34)n2)C1,binding,1 µM,76
C=CC(=O)N1CCC(C(=O)NCC(=O)N2CCN(c3nc(-c4cnc(N)nc4C(F)F)nc(N4CCOCC4)n3)CC2)CC1,"binding, competition with immobilised ligand",1 µM,42
O=C(Nc1c[nH]nc1C(=O)NC1CCNCC1)c1cc(F)cc(F)c1,"binding, competition with immobilised ligand",1 µM,100
Cc1cnn2ncc(-c3ccnc(N(C)C)n3)c2c1,binding,1 µM,75
Cc1cc(-n2nc(Cc3cc(F)cc(C(F)(F)F)c3)nc2C)ccc1C(N)=O,"cell-free assay, competition with immobilised ligand",1 µM,98
O=C(NCCCN1CCOCC1)c1ccc(Nc2ncc(Cl)c(-c3ccc(Cl)s3)n2)cc1,"binding, competition with immobilised ligand",1 µM,0
CN(CCCC(F)(F)F)c1nccc(-c2cnn3ncccc23)n1,binding,1 µM,95
O=C(c1ccc(Nc2ncc(Cl)c(-c3ccc(Cl)s3)n2)cc1)N1CCC(N2CCCC2)CC1,"binding, competition with immobilised ligand",1 µM,0
Nc1ncc2c(n1)-c1c([nH]c3ccc(C#CC4CC4)cc13)CCCC2,"binding, competition with immobilised ligand",1 µM,64
Cc1nc(N2CC[C@@H](O)C2)ncc1-c1cc(C(F)(F)F)cc2[nH]ncc12,"binding, competition with immobilised ligand",1 µM,67
COc1ccnn2ncc(-c3ccnc(N(C)C)n3)c12,binding,1 µM,54
CCCOc1ccc([C@@H]2[C@@H](C(=O)O)[C@H](c3ccc4c(c3)OCO4)CN2CC(=O)Nc2c(CC)cccc2CC)cc1,"cell-free assay, competition with immobilised ligand",1 µM,93
C[C@@H]1CCN(c2nccc(-c3cnn4ncccc34)n2)C1,binding,1 µM,79
COc1cnc(Nc2cccc(S(N)(=O)=O)c2)nc1N1CCN(c2ccccc2)CC1,"binding, competition with immobilised ligand",1 µM,71
CO[C@H]1CC[C@H](CNc2ccc(S(=O)(=O)NC(=O)c3ccc(N4CCN(CC5=C(c6ccc(Cl)cc6)CC(C)(C)CC5)CC4)cc3Oc3cnc4[nH]ccc4c3)cc2[N+](=O)[O-])CC1,"cell-free assay, competition with immobilised ligand",1 µM,64
